Laboratory results: ChEMBL document CHEMBL4689842, “EUbOPEN Chemogenomics Library wave 1” (2021)
“And” between values parts separate entries of the source, which are not always exact repeats. Identical values can stand only once.

Test system: Fibroblast
Test: Multiplex assay against human fibroblast
Type: toxicity, cell-based
Procedure, shortened: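 Four dyes were applied at seeding to live cells: Hoechst33342, BioTracker Green Microtubule Cytoskeleton Dye, MitoTracker Red and Annexin V Alexa Fluor 680. Imaging after compound addition used a CQ1 microscope at 37°C and 5% CO2. CellPathfinder machine-learning gating then sorted cells into Hoechst high-intensity objects or normal cells, normal cells into healthy, pyknosed or fragmented nuclei, and pyknosed cells into mitotic or apoptotic, with tubulin, mitochondrial-mass and membrane-permeability phenotypes given as per cents of healthy-nucleus cells.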

[1] = 12 h, 1 µM, compound concentration 1 uM, replicate 1
[2] = 12 h, 1 µM, compound concentration 1 uM, replicate 2
[3] = 12 h, 10 µM, compound concentration 10 uM, replicate 1
[4] = 12 h, 10 µM, compound concentration 10 uM, replicate 2
[5] = 24 h, 1 µM, compound concentration 1 uM, replicate 1
[6] = 24 h, 1 µM, compound concentration 1 uM, replicate 2
[7] = 24 h, 10 µM, compound concentration 10 uM, replicate 1
[8] = 24 h, 10 µM, compound concentration 10 uM, replicate 2
[9] = 48 h, 10 µM, compound concentration 10 uM, replicate 1
[10] = 48 h, 10 µM, compound concentration 10 uM, replicate 2
[11] = 48 h, 1 µM, compound concentration 1 uM, replicate 1
[12] = 48 h, 1 µM, compound concentration 1 uM, replicate 2

## CN1CCN(C(=O)C(C)(C)c2ccc(C(=O)Nc3cn4cc(-c5cc(C(C)(C)C)cc(C(C)(C)C)c5)ccc4n3)cc2)CC1 [T3-CLK-N]
[1]
  Population Apoptotic (%): 84%
  Population Fragmented Nuclei (%): 34%
  Population Healthy Nuclei (%): 52%
  Population Hoechst High Intensity Objects (%): 19%
  Population Membrane Permeable-Phenotype (%): 8%
  Population Mitochondria Different-Phenotype (%): 1%
  Population Mitotic Cells (%): 16%
  Population Normal (%): 80%
  Population Pyknosed Nuclei (%): 13%
  Population Tubulin-Different-Phenotype (%): 3%
  Total Cell Count: 237
[2]
  Population Apoptotic (%): 42%
  Population Fragmented Nuclei (%): 44%
  Population Healthy Nuclei (%): 44%
  Population Hoechst High Intensity Objects (%): 26%
  Population Membrane Permeable-Phenotype (%): 14%
  Population Mitochondria Different-Phenotype (%): 11%
  Population Mitotic Cells (%): 57%
  Population Normal (%): 73%
  Population Pyknosed Nuclei (%): 11%
  Population Tubulin-Different-Phenotype (%): 22%
  Total Cell Count: 83
[3]
  Population Apoptotic (%): 78%
  Population Fragmented Nuclei (%): 39%
  Population Healthy Nuclei (%): 45%
  Population Hoechst High Intensity Objects (%): 16%
  Population Membrane Permeable-Phenotype (%): 23%
  Population Mitochondria Different-Phenotype (%): 1%
  Population Mitotic Cells (%): 21%
  Population Normal (%): 83%
  Population Pyknosed Nuclei (%): 14%
  Population Tubulin-Different-Phenotype (%): 21%
  Total Cell Count: 260
[4]
  Population Apoptotic (%): 50%
  Population Fragmented Nuclei (%): 40%
  Population Healthy Nuclei (%): 30%
  Population Hoechst High Intensity Objects (%): 39%
  Population Membrane Permeable-Phenotype (%): 30%
  Population Mitochondria Different-Phenotype (%): 23%
  Population Mitotic Cells (%): 50%
  Population Normal (%): 60%
  Population Pyknosed Nuclei (%): 28%
  Population Tubulin-Different-Phenotype (%): 23%
  Total Cell Count: 69
[5]
  Population Apoptotic (%): 73%
  Population Fragmented Nuclei (%): 31%
  Population Healthy Nuclei (%): 51%
  Population Hoechst High Intensity Objects (%): 16%
  Population Membrane Permeable-Phenotype (%): 9%
  Population Mitochondria Different-Phenotype (%): 2%
  Population Mitotic Cells (%): 26%
  Population Normal (%): 83%
  Population Pyknosed Nuclei (%): 16%
  Population Tubulin-Different-Phenotype (%): 6%
  Total Cell Count: 243
[6]
  Population Apoptotic (%): 40%
  Population Fragmented Nuclei (%): 42%
  Population Healthy Nuclei (%): 48%
  Population Hoechst High Intensity Objects (%): 28%
  Population Membrane Permeable-Phenotype (%): 11%
  Population Mitochondria Different-Phenotype (%): 11%
  Population Mitotic Cells (%): 60%
  Population Normal (%): 71%
  Population Pyknosed Nuclei (%): 8%
  Population Tubulin-Different-Phenotype (%): 11%
  Total Cell Count: 78
[7]
  Population Apoptotic (%): 82%
  Population Fragmented Nuclei (%): 32%
  Population Healthy Nuclei (%): 54%
  Population Hoechst High Intensity Objects (%): 10%
  Population Membrane Permeable-Phenotype (%): 22%
  Population Mitochondria Different-Phenotype (%): 5%
  Population Mitotic Cells (%): 17%
  Population Normal (%): 89%
  Population Tubulin-Different-Phenotype (%): 30%
  Total Cell Count: 245
[8]
  Population Apoptotic (%): 33%
  Population Fragmented Nuclei (%): 55%
  Population Healthy Nuclei (%): 30%
  Population Hoechst High Intensity Objects (%): 38%
  Population Membrane Permeable-Phenotype (%): 38%
  Population Mitochondria Different-Phenotype (%): 15%
  Population Mitotic Cells (%): 66%
  Population Normal (%): 61%
  Population Pyknosed Nuclei (%): 13%
  Population Tubulin-Different-Phenotype (%): 23%
  Total Cell Count: 70

## CN1CCN(C(=O)C(C)(C)c2ccc(C(=O)Nc3cn4cc(-c5ccncc5)ccc4n3)cc2)CC1 [T3-CLK]
[3]
  Population Apoptotic (%): 65% and 61% and 86%
  Population Fragmented Nuclei (%): 35% and 22%
  Population Healthy Nuclei (%): 48% and 50% and 64%
  Population Hoechst High Intensity Objects (%): 12% and 17%
  Population Mitochondria Different-Phenotype (%): 6%
  Population Mitotic Cells (%): 35% and 38% and 13%
  Population Normal (%): 87% and 82%
  Population Pyknosed Nuclei (%): 15% and 14% and 13%
  Total Cell Count: 145 and 330 and 306
[4]
  Population Membrane Permeable-Phenotype (%): 31% and 20% and 21%
  Population Normal (%): 73% and 49% and 92%
  Population Pyknosed Nuclei (%): 6% and 9% and 11%
  Population Tubulin-Different-Phenotype (%): 44% and 60% and 94%
  Total Cell Count: 87 and 63 and 57
[7]
  Population Apoptotic (%): 69% and 55% and 80%
  Population Fragmented Nuclei (%): 37% and 35% and 18%
  Population Healthy Nuclei (%): 48% and 45% and 67%
  Population Hoechst High Intensity Objects (%): 18% and 11% and 13%
  Population Mitotic Cells (%): 30% and 44% and 20%
  Population Normal (%): 81% and 88% and 86%
  Population Pyknosed Nuclei (%): 13% and 19%
  Total Cell Count: 335 and 161 and 296
[8]
  Population Membrane Permeable-Phenotype (%): 33% and 17%
  Population Normal (%): 58% and 90% and 61%
  Population Pyknosed Nuclei (%): 9% and 11% and 6%
  Population Tubulin-Different-Phenotype (%): 33% and 88% and 50%
  Total Cell Count: 53 and 57 and 76
[9]
  Population Apoptotic (%): 52%
  Population Fragmented Nuclei (%): 52%
  Population Healthy Nuclei (%): 32%
  Population Hoechst High Intensity Objects (%): 17%
  Population Membrane Permeable-Phenotype (%): 32%
  Population Mitochondria Different-Phenotype (%): 20%
  Population Mitotic Cells (%): 47%
  Population Normal (%): 82%
  Population Pyknosed Nuclei (%): 15%
  Population Tubulin-Different-Phenotype (%): 76%
  Total Cell Count: 162
[10]
  Population Apoptotic (%): 63%
  Population Fragmented Nuclei (%): 38%
  Population Healthy Nuclei (%): 49%
  Population Hoechst High Intensity Objects (%): 6%
  Population Membrane Permeable-Phenotype (%): 47%
  Population Mitochondria Different-Phenotype (%): 15%
  Population Mitotic Cells (%): 36%
  Population Normal (%): 93%
  Population Pyknosed Nuclei (%): 12%
  Population Tubulin-Different-Phenotype (%): 65%
  Total Cell Count: 95

## O=C(Cc1ccc(-c2ccc(OCCN3CCOCC3)cc2)cn1)NCc1ccccc1 [TIRBANIBULIN]
[1]
  Population Apoptotic (%): 71%
  Population Fragmented Nuclei (%): 20%
  Population Healthy Nuclei (%): 47%
  Population Hoechst High Intensity Objects (%): 16%
  Population Membrane Permeable-Phenotype (%): 18%
  Population Mitochondria Different-Phenotype (%): 9%
  Population Mitotic Cells (%): 28%
  Population Normal (%): 83%
  Population Pyknosed Nuclei (%): 31%
  Population Tubulin-Different-Phenotype (%): 12%
  Total Cell Count: 80
[2]
  Population Apoptotic (%): 0%
  Population Fragmented Nuclei (%): 5%
  Population Healthy Nuclei (%): 90%
  Population Hoechst High Intensity Objects (%): 12%
  Population Membrane Permeable-Phenotype (%): 9%
  Population Mitochondria Different-Phenotype (%): 21%
  Population Mitotic Cells (%): 100%
  Population Normal (%): 87%
  Population Pyknosed Nuclei (%): 4%
  Total Cell Count: 108
[3]
  Population Apoptotic (%): 66%
  Population Fragmented Nuclei (%): 30%
  Population Healthy Nuclei (%): 39%
  Population Hoechst High Intensity Objects (%): 15%
  Population Membrane Permeable-Phenotype (%): 17%
  Population Mitochondria Different-Phenotype (%): 13%
  Population Mitotic Cells (%): 33%
  Population Normal (%): 84%
  Population Pyknosed Nuclei (%): 29%
  Population Tubulin-Different-Phenotype (%): 28%
  Total Cell Count: 134
[4]
  Population Apoptotic (%): 50%
  Population Fragmented Nuclei (%): 13%
  Population Healthy Nuclei (%): 78%
  Population Hoechst High Intensity Objects (%): 10%
  Population Membrane Permeable-Phenotype (%): 4%
  Population Mitochondria Different-Phenotype (%): 19%
  Population Mitotic Cells (%): 50%
  Population Normal (%): 89%
  Population Pyknosed Nuclei (%): 7%
  Population Tubulin-Different-Phenotype (%): 12%
  Total Cell Count: 81
[5]
  Population Apoptotic (%): 57%
  Population Fragmented Nuclei (%): 29%
  Population Healthy Nuclei (%): 44%
  Population Hoechst High Intensity Objects (%): 14%
  Population Membrane Permeable-Phenotype (%): 37%
  Population Mitochondria Different-Phenotype (%): 9%
  Population Mitotic Cells (%): 42%
  Population Normal (%): 85%
  Population Pyknosed Nuclei (%): 26%
  Population Tubulin-Different-Phenotype (%): 18%
  Total Cell Count: 84
[6]
  Population Apoptotic (%): 61%
  Population Fragmented Nuclei (%): 16%
  Population Healthy Nuclei (%): 66%
  Population Hoechst High Intensity Objects (%): 9%
  Population Membrane Permeable-Phenotype (%): 6%
  Population Mitochondria Different-Phenotype (%): 44%
  Population Mitotic Cells (%): 38%
  Population Normal (%): 90%
  Population Pyknosed Nuclei (%): 17%
  Population Tubulin-Different-Phenotype (%): 10%
  Total Cell Count: 155
[7]
  Population Apoptotic (%): 54%
  Population Fragmented Nuclei (%): 42%
  Population Healthy Nuclei (%): 37%
  Population Hoechst High Intensity Objects (%): 13%
  Population Membrane Permeable-Phenotype (%): 17%
  Population Mitochondria Different-Phenotype (%): 8%
  Population Mitotic Cells (%): 45%
  Population Normal (%): 86%
  Population Pyknosed Nuclei (%): 20%
  Population Tubulin-Different-Phenotype (%): 35%
  Total Cell Count: 138
[8]
  Population Apoptotic (%): 66%
  Population Fragmented Nuclei (%): 19%
  Population Healthy Nuclei (%): 57%
  Population Hoechst High Intensity Objects (%): 10%
  Population Membrane Permeable-Phenotype (%): 10%
  Population Mitochondria Different-Phenotype (%): 40%
  Population Mitotic Cells (%): 33%
  Population Normal (%): 89%
  Population Pyknosed Nuclei (%): 23%
  Population Tubulin-Different-Phenotype (%): 13%
  Total Cell Count: 82
[11]
  Population Apoptotic (%): 50%
  Population Fragmented Nuclei (%): 40%
  Population Healthy Nuclei (%): 47%
  Population Hoechst High Intensity Objects (%): 14%
  Population Membrane Permeable-Phenotype (%): 31%
  Population Mitochondria Different-Phenotype (%): 2%
  Population Mitotic Cells (%): 50%
  Population Normal (%): 85%
  Population Pyknosed Nuclei (%): 12%
  Population Tubulin-Different-Phenotype (%): 7%
  Total Cell Count: 94
[12]
  Population Apoptotic (%): 71%
  Population Fragmented Nuclei (%): 35%
  Population Healthy Nuclei (%): 59%
  Population Hoechst High Intensity Objects (%): 10%
  Population Membrane Permeable-Phenotype (%): 18%
  Population Mitochondria Different-Phenotype (%): 7%
  Population Mitotic Cells (%): 28%
  Population Normal (%): 89%
  Population Pyknosed Nuclei (%): 4%
  Population Tubulin-Different-Phenotype (%): 15%
  Total Cell Count: 170
[9]
  Population Apoptotic (%): 48%
  Population Fragmented Nuclei (%): 38%
  Population Healthy Nuclei (%): 34%
  Population Hoechst High Intensity Objects (%): 17%
  Population Membrane Permeable-Phenotype (%): 21%
  Population Mitochondria Different-Phenotype (%): 7%
  Population Mitotic Cells (%): 51%
  Population Normal (%): 82%
  Population Pyknosed Nuclei (%): 26%
  Population Tubulin-Different-Phenotype (%): 29%
  Total Cell Count: 143
[10]
  Population Apoptotic (%): 66%
  Population Fragmented Nuclei (%): 44%
  Population Healthy Nuclei (%): 53%
  Population Membrane Permeable-Phenotype (%): 15%
  Population Mitochondria Different-Phenotype (%): 5%
  Population Mitotic Cells (%): 33%
  Population Pyknosed Nuclei (%): 2%
  Population Tubulin-Different-Phenotype (%): 22%
  Total Cell Count: 164
